From ChEMBL document CHEMBL4689842, “EUbOPEN Chemogenomics Library wave 1” (2021)

Tested on: HEK-293T
Assay: Multiplex assay against HEK293T;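 as to Population Tubulin-Different-Phenotype (%): share of the cells with healthy nuclei that show this phenotype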
Type: toxicity, cell-based
Conditions: human
How it was run: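 Four dyes were applied at seeding to live cells: Hoechst33342, BioTracker Green Microtubule Cytoskeleton Dye, MitoTracker Red and Annexin V Alexa Fluor 680. Imaging after compound addition used a CQ1 microscope at 37°C and 5% CO2. CellPathfinder machine-learning gating then sorted cells into Hoechst high-intensity objects or normal cells, normal cells into healthy, pyknosed or fragmented nuclei, and pyknosed cells into mitotic or apoptotic, with tubulin, mitochondrial-mass and membrane-permeability phenotypes given as per cents of healthy-nucleus cells.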

[1] = 12 h, 1 µM, compound concentration 1 uM, replicate 1
[2] = 12 h, 1 µM, compound concentration 1 uM, replicate 2
[3] = 12 h, 10 µM, compound concentration 10 uM, replicate 1
[4] = 12 h, 10 µM, compound concentration 10 uM, replicate 2
[5] = 24 h, 1 µM, compound concentration 1 uM, replicate 1
[6] = 24 h, 1 µM, compound concentration 1 uM, replicate 2
[7] = 24 h, 10 µM, compound concentration 10 uM, replicate 1
[8] = 24 h, 10 µM, compound concentration 10 uM, replicate 2
[9] = 48 h, 1 µM, compound concentration 1 uM, replicate 1
[10] = 48 h, 1 µM, compound concentration 1 uM, replicate 2
[11] = 48 h, 10 µM, compound concentration 10 uM, replicate 1
[12] = 48 h, 10 µM, compound concentration 10 uM, replicate 2

CCCCCNC(=N)N/N=C/c1c[nH]c2ccc(OC)cc12.O=C(O)/C=C\C(=O)O [TEGASEROD MALEATE]
Population Apoptotic (%) [1]: 45%
Population Fragmented Nuclei (%) [1]: 20%
Population Healthy Nuclei (%) [1]: 42%
Population Hoechst High Intensity Objects (%) [1]: 16%
Population Membrane Permeable-Phenotype (%) [1]: 4%
Population Mitochondria Different-Phenotype (%) [1]: 88%
Population Mitotic Cells (%) [1]: 54%
Population Normal (%) [1]: 83%
Population Pyknosed Nuclei (%) [1]: 36%
Population Tubulin-Different-Phenotype (%) [1]: 52%
Total Cell Count [1]: 192
Population Apoptotic (%) [2]: 24%
Population Fragmented Nuclei (%) [2]: 4%
Population Healthy Nuclei (%) [2]: 35%
Population Hoechst High Intensity Objects (%) [2]: 1%
Population Membrane Permeable-Phenotype (%) [2]: 9%
Population Mitochondria Different-Phenotype (%) [2]: 50%
Population Mitotic Cells (%) [2]: 75%
Population Normal (%) [2]: 98%
Population Pyknosed Nuclei (%) [2]: 59%
Population Tubulin-Different-Phenotype (%) [2]: 48%
Total Cell Count [2]: 204
Population Apoptotic (%) [3]: 51%
Population Fragmented Nuclei (%) [3]: 27%
Population Healthy Nuclei (%) [3]: 0%
Population Hoechst High Intensity Objects (%) [3]: 27%
Population Membrane Permeable-Phenotype (%) [3]: 0%
Population Mitochondria Different-Phenotype (%) [3]: 0%
Population Mitotic Cells (%) [3]: 48%
Population Normal (%) [3]: 72%
Population Pyknosed Nuclei (%) [3]: 72%
Population Tubulin-Different-Phenotype (%) [3]: 0%
Total Cell Count [3]: 295
Population Apoptotic (%) [4]: 96%
Population Fragmented Nuclei (%) [4]: 15%
Population Healthy Nuclei (%) [4]: 3%
Population Hoechst High Intensity Objects (%) [4]: 29%
Population Mitotic Cells (%) [4]: 3%
Population Normal (%) [4]: 70%
Population Pyknosed Nuclei (%) [4]: 81%
Population Tubulin-Different-Phenotype (%) [4]: 100%
Total Cell Count [4]: 93
Population Apoptotic (%) [5]: 46%
Population Fragmented Nuclei (%) [5]: 15%
Population Healthy Nuclei (%) [5]: 60%
Population Hoechst High Intensity Objects (%) [5]: 13%
Population Membrane Permeable-Phenotype (%) [5]: 1%
Population Mitochondria Different-Phenotype (%) [5]: 83%
Population Mitotic Cells (%) [5]: 53%
Population Normal (%) [5]: 86%
Population Pyknosed Nuclei (%) [5]: 23%
Population Tubulin-Different-Phenotype (%) [5]: 46%
Total Cell Count [5]: 196
Population Apoptotic (%) [6]: 24%
Population Fragmented Nuclei (%) [6]: 4%
Population Healthy Nuclei (%) [6]: 54%
Population Hoechst High Intensity Objects (%) [6]: 3%
Population Membrane Permeable-Phenotype (%) [6]: 7%
Population Mitochondria Different-Phenotype (%) [6]: 46%
Population Mitotic Cells (%) [6]: 75%
Population Normal (%) [6]: 96%
Population Pyknosed Nuclei (%) [6]: 40%
Population Tubulin-Different-Phenotype (%) [6]: 43%
Total Cell Count [6]: 260
Population Apoptotic (%) [7]: 54%
Population Fragmented Nuclei (%) [7]: 31%
Population Healthy Nuclei (%) [7]: 0%
Population Hoechst High Intensity Objects (%) [7]: 35%
Population Membrane Permeable-Phenotype (%) [7]: 100%
Population Mitochondria Different-Phenotype (%) [7]: 100%
Population Mitotic Cells (%) [7]: 45%
Population Normal (%) [7]: 64%
Population Pyknosed Nuclei (%) [7]: 68%
Population Tubulin-Different-Phenotype (%) [7]: 0%
Total Cell Count [7]: 288
Population Apoptotic (%) [8]: 97%
Population Fragmented Nuclei (%) [8]: 25%
Population Healthy Nuclei (%) [8]: 27%
Population Hoechst High Intensity Objects (%) [8]: 13%
Population Membrane Permeable-Phenotype (%) [8]: 23%
Population Mitochondria Different-Phenotype (%) [8]: 9%
Population Mitotic Cells (%) [8]: 2%
Population Normal (%) [8]: 86%
Population Pyknosed Nuclei (%) [8]: 46%
Population Tubulin-Different-Phenotype (%) [8]: 85%
Total Cell Count [8]: 89
Population Fragmented Nuclei (%) [9]: 9%
Population Healthy Nuclei (%) [9]: 77%
Population Hoechst High Intensity Objects (%) [9]: 8%
Population Membrane Permeable-Phenotype (%) [9]: 0%
Population Mitochondria Different-Phenotype (%) [9]: 38%
Population Normal (%) [9]: 91%
Population Pyknosed Nuclei (%) [9]: 12%
Population Tubulin-Different-Phenotype (%) [9]: 30%
Total Cell Count [9]: 290
Population Apoptotic (%) [10]: 33%
Population Fragmented Nuclei (%) [10]: 7%
Population Healthy Nuclei (%) [10]: 78%
Population Hoechst High Intensity Objects (%) [10]: 4%
Population Membrane Permeable-Phenotype (%) [10]: 5%
Population Mitochondria Different-Phenotype (%) [10]: 21%
Population Mitotic Cells (%) [10]: 66%
Population Normal (%) [10]: 95%
Population Pyknosed Nuclei (%) [10]: 14%
Population Tubulin-Different-Phenotype (%) [10]: 42%
Total Cell Count [10]: 411
Population Apoptotic (%) [11]: 58%
Population Fragmented Nuclei (%) [11]: 36%
Population Healthy Nuclei (%) [11]: 0%
Population Hoechst High Intensity Objects (%) [11]: 31%
Population Membrane Permeable-Phenotype (%) [11]: 0%
Population Mitochondria Different-Phenotype (%) [11]: 0%
Population Mitotic Cells (%) [11]: 41%
Population Normal (%) [11]: 68%
Population Pyknosed Nuclei (%) [11]: 63%
Population Tubulin-Different-Phenotype (%) [11]: 0%
Total Cell Count [11]: 277
Population Apoptotic (%) [12]: 100%
Population Fragmented Nuclei (%) [12]: 32%
Population Healthy Nuclei (%) [12]: 47%
Population Hoechst High Intensity Objects (%) [12]: 6%
Population Membrane Permeable-Phenotype (%) [12]: 17%
Population Mitochondria Different-Phenotype (%) [12]: 28%
Population Mitotic Cells (%) [12]: 0%
Population Normal (%) [12]: 93%
Population Pyknosed Nuclei (%) [12]: 20%
Population Tubulin-Different-Phenotype (%) [12]: 65%
Total Cell Count [12]: 79
